Experimental data from ChEMBL document CHEMBL1250501, “Anti-tubercular agents. Part 5: synthesis and biological evaluation of benzothiadiazine 1,1-dioxide based congeners” (Eur J Med Chem, 2010).
The source made the active and inactive calls. No cut-off for these calls is given here.

Experiments:
[1] = Cytotoxicity against mouse AML-12 cells assessed as cell viability at 2 ug/ml after 24 hrs by MTT assay; format: cell-based; conditions: read-out: Activity
Summary of the method: (§1)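 AML-12 hepatocytes in 96-well format, in DMEM with 10% FCS. Exposed to test material at 2–100 µg/mL for 24 h at 37 °C in CO₂. MTT then added for 3 h and formazan formation read. Percentage cytotoxicity calculated relative to untreated cells.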

[2] = Cytotoxicity against mouse AML-12 cells assessed as cell viability at 5 ug/ml after 24 hrs by MTT assay; format: cell-based; conditions: read-out: Activity; summary of the method: as §1
[3] = Cytotoxicity against mouse AML-12 cells assessed as cell viability at 10 ug/ml after 24 hrs by MTT assay; format: cell-based; conditions: read-out: Activity; summary of the method: as §1
[4] = Cytotoxicity against mouse AML-12 cells assessed as cell viability at 25 ug/ml after 24 hrs by MTT assay; format: cell-based; conditions: read-out: Activity; summary of the method: as §1
[5] = Cytotoxicity against mouse AML-12 cells assessed as cell viability at 50 ug/ml after 24 hrs by MTT assay; format: cell-based; conditions: read-out: Activity; summary of the method: as §1
[6] = Cytotoxicity against mouse AML-12 cells assessed as cell viability at 100 ug/ml after 24 hrs by MTT assay; format: cell-based; conditions: read-out: Activity; summary of the method: as §1
[7] = system: Mycobacterium tuberculosis; test: Antimycobacterial activity against Mycobacterium tuberculosis H37Rv infected in BALB/c mouse lung assessed as reduction of bacterial load at 25 mg/kg, po administered 1 week after infection measured after 4 weeks; format: functional
Summary of the method: (§2)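 Female BALB/c mice, 6 weeks old, 20–22 g, acclimatised one week. Infected intranasally with about 1.5 × 10⁶ CFU of H37Rv grown 10 days in 7H9/ADC. Treatment began 1 week post-infection, given orally in 50% PEG in water, for 4 weeks. Lungs and spleens homogenised in saline with 0.05% Tween 80. Duplicate 10-fold dilutions plated on 7H10/OADC, 37 °C, 5% CO₂, 4–6 weeks. Result expressed as log₁₀ CFU per organ versus untreated controls.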

[8] = system: Mycobacterium tuberculosis; test: Antimycobacterial activity against Mycobacterium tuberculosis H37Rv infected in BALB/c mouse spleen assessed as reduction of bacterial load at 25 mg/kg, po administered 1 week after infection measured after 4 weeks; format: functional; summary of the method: as §2
Candida albicans = test: Antifungal activity against Candida albicans MTCC 227 at 20 ug/ml after 48 hrs by cup plate method; format: functional, organism-based
Summary of the method: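 Agar well (cup plate) diffusion on potato dextrose agar 39 g/L. Compounds dissolved in DMSO and loaded into 6 mm wells. Incubated at 28 ± 2 °C for 48 h. Inhibition zone diameter measured to the nearest millimetre, three replicates per treatment. DMSO solvent as negative control, amphotericin B as positive control.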

Aspergillus niger = test: Antifungal activity against Aspergillus niger at 20 ug/ml after 48 hrs by cup plate method; format: functional, organism-based
Summary of the method: (§3)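 Agar well (cup plate) diffusion on potato dextrose agar 39 g/L, with compounds dissolved in DMSO. Plates were incubated at 28 ± 2 °C for 48 h and inhibition zones measured to the nearest mm. Three replicates per treatment. Amphotericin B positive control; solvent control included.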

Aspergillus sp. = test: Antifungal activity against Aspergillus sp. at 20 ug/ml after 48 hrs by cup plate method; format: functional, organism-based; summary of the method: as §3

| Compound | viability at 24 h, 2 ug/ml [1] [%] | viability at 24 h, 5 ug/ml [2] [%] | viability at 24 h, 10 ug/ml [3] [%] | viability at 24 h, 25 ug/ml [4] [%] | viability at 24 h, 50 ug/ml [5] [%] | viability at 24 h, 100 ug/ml [6] [%] | log10cfu [7] | log10cfu [8] | inhibition zone (IZ) (Candida albicans) | inhibition zone (IZ) (Aspergillus niger) [mm] | inhibition zone (IZ) (Aspergillus sp.) [mm] |
| --- | --- | --- | --- | --- | --- | --- | --- | --- | --- | --- | --- |
| O=[N+]([O-])c1ccc(/C=N/NC2=NS(=O)(=O)c3ccccc3N2c2ccccc2)o1 | 2.4 | 9 | 9.1 | 8.5 | 8.7 | 14.9 | 4.8 | 2 | – | – | – |
| NYSTATIN | – | – | – | – | – | – | – | – | inactive | 26 | 16 |
